Bioassay records: PubChem BioAssay, The Scripps Research Institute Molecular Screening Center
Shown are actives, neighbours in structure and some others; about 1.8% of the full set was active somewhere.
M4 PAM: CHRM4 positive allosteric modulation; P08173; CHO-K1 hM4/Gqi5, Fluo-8 calcium fluorescence, ACh EC20; 0% = ACh EC20, 100% = maximal ACh; activation, % at 3 µM; 360,000 compounds, 0.4% hits;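 active means activation above its plate's cutoff, the mean activation of sample wells plus 3 SD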
Target sequence (P08173 whole entry, looked up): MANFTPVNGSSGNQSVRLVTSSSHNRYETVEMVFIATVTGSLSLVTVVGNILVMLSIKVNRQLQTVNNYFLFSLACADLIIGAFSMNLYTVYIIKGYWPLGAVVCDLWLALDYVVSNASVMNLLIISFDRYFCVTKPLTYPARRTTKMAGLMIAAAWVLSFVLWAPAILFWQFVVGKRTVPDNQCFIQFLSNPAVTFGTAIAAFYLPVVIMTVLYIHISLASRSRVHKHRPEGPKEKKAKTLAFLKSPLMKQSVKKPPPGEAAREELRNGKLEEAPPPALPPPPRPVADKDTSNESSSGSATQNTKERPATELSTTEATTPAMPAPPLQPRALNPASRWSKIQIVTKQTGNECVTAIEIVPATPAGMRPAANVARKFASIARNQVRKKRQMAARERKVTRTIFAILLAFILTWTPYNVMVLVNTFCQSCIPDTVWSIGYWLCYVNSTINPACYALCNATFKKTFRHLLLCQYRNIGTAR
CHRM5 agonist: agonists of human muscarinic M5 receptor (CHRM5). P08912. CHO-K1 hM5 cells, Fluo-8 calcium fluorescence; 0% DMSO wells, 100% maximal acetylcholine response. activation, % at 3 µM. 360,000 compounds, 0.19% hits. AID 624037;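 active means activation above the run's mean over test compounds plus 3 SD, cut at about 23% in these data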;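 further: signal is peak over basal fluorescence ratio across the kinetic read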
CHRM4 agonist: agonists of human muscarinic M4 receptor (CHRM4); P08173; CHO-K1 hM4/Gqi5, Fluo-8 calcium fluorescence; vehicle 0%, full acetylcholine response 100%; activation, % at 3 µM; 360,000 compounds, 0.14% hits;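 active means activation above the run mean over all test wells plus 3 SD, cut at about 32% in these data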;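 further: peak over basal fluorescence ratio per well then scaled between controls; 0% = DMSO wells and 100% = acetylcholine at EC100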
M5 antag: antagonists of human muscarinic M5 receptor (CHRM5). P08912. CHO-hM5 cells, Fluo-8 calcium fluorescence, ACh EC80. inhibition, % at 3 µM. 360,000 compounds, 0.59% hits. AID 624040;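 active means inhibition above a per-plate cutoff, the mean of that plate's test compounds plus 3 SD, cut at about 27% in these data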;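 further: 0% = acetylcholine EC80 with DMSO and 100% = DMSO without agonist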
M5 PAM: CHRM5 positive allosteric modulation. P08912. CHO-K1 hM5, Fluo-8 calcium, ACh EC20 PAM; 0% = ACh EC20, 100% = ACh EC100. activation, % at 3 µM. 360,000 compounds, 0.3% hits;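 active means activation above the run cutoff, the mean activation of all test compounds plus 3 SD, cut at about 18% in these data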
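system = human M5 receptor in CHO-K1 cells | compound = one concentration, 3 µM final (nominal) | schedule = Post-acetylcholine fluorescence recording 140 s | signal = Fluo-8 calcium dye fluorescence, kinetic read | benchmarks = low control EC20 acetylcholine (0%), high control EC100 acetylcholine (100%) | repeats = singlicate, one well per test compound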
CHRM4 antagonist: CHRM4 antagonism in calcium assay; inhibition, % at 3 µM; CHO-hM4 cells, ACh EC80, Fluo-8 calcium fluorescence; 360,000 compounds, 0.73% hits; P08173;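 active means inhibition above its plate's cutoff, the mean inhibition of sample wells plus 3 SD, cut at about 27% in these data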;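 further: 0% = acetylcholine EC80 with DMSO and 100% = DMSO without agonist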
* hit, by the source's call; ! = not active in a repeat.

SMILES	M4 PAM	CHRM5 agonist	CHRM4 agonist	M5 antag	M5 PAM	CHRM4 antagonist
Cc1ccc(NC(=O)CC2SC(=NC3CCCCC3)NC2=O)cc1 (centres undefined)	18.4*	-5.1	0.0	-1.9	0.9	-8.5
O=S(=O)(c1ccccc1)N1CCC(Oc2ccc(-n3cnnn3)cc2)CC1	-12.4	5.5	25.9	9.4	-15.2	28.2*
O=C(Nc1ccc(Cl)c(Cl)c1)Nc1ccccc1O	-9.2	3.4	18.0	42.5*	-24.7	16.2
CC1(C(=O)NS(=O)(=O)c2ccc(Cl)s2)CCN1C(=O)C1(c2ccc(Cl)cc2)CCC1 (centres undefined)	2.9	1.2	-1.2	5.8	-2.7	-8.7
COc1ccccc1OCCNC(=O)c1ccc(C(C)(C)C)cc1	0.1	-2.8	2.9	-8.2	20.4*	6.8
Cc1ccc(-n2c(Cl)c(Cl)nc(Cl)c2=O)cc1	-6.1	-3.9	-2.7	1.9	2.0	36.8*
Cc1cc(C)c(C#N)c(SCc2nnc(-c3ccccc3[N+](=O)[O-])o2)n1	-15.8	-2.4	24.3	46.7*	-21.0	7.2
N[C@@]12CCc3nonc3[C@]1(O)CC(c1ccccc1)=[N+]2[O-]	25.8*	0.7	0.7	0.0	9.9	1.4
O=C(NCc1ccccc1)NCC12CC3CC(CC(C3)C1)C2	-10.4	8.7	16.8	14.8	-15.1	-4.1
COc1ccc(NC(=O)C2CC(=O)N(Cc3ccco3)C2)cc1Cl (centres undefined)	0.8	1.1	1.0	1.5	3.5	1.2
COc1ccc(NC(=O)c2cc(C3CCCCN3C(=O)c3cc(C(C)(C)C)nn3C)on2)c(C)c1 (centres undefined)	-1.7	0.7	3.5	21.8	-6.2	-0.1
COc1ccccc1S(=O)(=O)N(C)C[C@@H]1OCc2cn(nn2)CCCC(=O)N([C@H](C)CO)C[C@H]1C	3.2	1.0	1.0	-10.3	5.1	-16.9
COC(=O)c1c(-c2c(Cl)cccc2Cl)noc1NC(=O)NN1CCCCC1	-8.4	-3.3	0.3	7.3	2.6	5.7
CCOC(=O)CN(c1ccccc1C)S(=O)(=O)c1ccc(Cl)cc1	-8.2	-8.5	-2.0	4.5	-7.5	-6.5
Oc1ccc(Nc2nc(-c3ccccc3)nc3ccccc23)cc1	-2.3	-2.8	6.5	6.6	-9.5	5.5
Cc1ccc(NC(=O)COC(=O)Cn2cnc3c2c(=O)n(C)c(=O)n3C)cc1	4.5	3.5	1.6	1.0	-5.8	-15.2
CCCCCCCCCCCCN1[C@@H](CC(C)=O)c2cc(F)ccc2S1(=O)=O	7.7	-0.5	1.5	-0.1	-1.0	-8.7
CC1CCN(S(=O)(=O)c2ccc(NC(=O)c3ccccc3F)cc2)CC1	-7.6	1.3	5.5	10.6	-1.1	-0.8
CC(C)(C)NC(=O)CSc1nnc(-c2ccccn2)n1Cc1ccccc1	12.1	0.4	0.7	2.2	9.4	5.0
COC(=O)c1ccc(CN2CCCC(CO)(Cc3ccccc3F)C2)cc1 (centres undefined)	-13.0	-12.1	3.5	-2.1	-0.1	7.2
O=C1NC(c2ccncc2)C(C(=O)c2cccs2)C(O)(C(F)(F)F)N1 (centres undefined)	15.2	-4.1	2.4	16.7	-0.9	29.6*
Nc1nnnn1N=C1CCCCC1	-1.1	-1.0	0.6	7.3	28.5*	-9.1
CN(C)S(=O)(=O)N1CCc2ccc(NC(=O)C3CCCO3)cc2C1 (centres undefined)	19.8*	-3.2	0.4	-0.7	2.5	-4.5
Cc1nc2sc(C(=O)c3ccccc3)c(N)c2c(C)c1C	13.3	0.4	68.6*	-3.8	-2.3	67.2*
COCCN1C(=O)CS/C1=C(/C#N)C(=O)NCc1ccco1	2.2	-0.3	1.4	15.8	-3.7	-1.5
SMILES	M4 PAM	CHRM5 agonist	CHRM4 agonist	M5 antag	M5 PAM	CHRM4 antagonist
CCn1cc(C=O)c2cc(S(=O)(=O)N3CCOCC3)ccc21	-1.4	0.4	1.5	5.8	3.5	26.4*
N#Cc1ccc(N2CCN(C(=O)c3cccc(F)c3)CC2)c(F)c1	16.3*	3.8	8.1	1.6	-5.7	-21.2
CCOC(=O)Cc1csc(SCC(=O)NC2CCC(C)CC2)n1 (centres undefined)	19.6*	-2.2	1.6	-7.0	-1.2	-26.1
Cc1ccc(S(=O)(=O)C=CS(=O)(=O)c2ccc(C)cc2)cc1	-5.1	1.2	7.0	6.5	-0.5	31.7*
CCOC(=O)N1CCN(C(=O)c2ccc(NC(=O)c3ccc(C)cc3)cc2)CC1	30.9*	-0.9	-0.4	-23.0	5.0	-11.5
CN1CCS/C1=C\C=C1/SC(=S)N(CC(=O)O)C1=O	-0.9	48.6*	25.8	11.7	-14.3	8.3
COc1ccc(CNC(=O)Nc2nc(C(N)Cc3ccc(F)cc3)cs2)cc1 (centres undefined)	-4.7	8.5	18.0	8.9	2.0	18.8
CC(=O)c1c(N2CCCC2)nc(=S)n(-c2ccccc2)c1C	-16.8	-7.8	0.9	5.2	-4.0	47.5*
O=C(Nc1ccccc1)C(=O)Nc1ccc2c(c1)N(C(=O)C1CC1)CCC2	17.4*	1.7	6.8	-4.5	0.5	-12.3
CC(OC(=O)Cc1n[nH]c(=O)c2ccccc12)C(=O)Nc1cc(Cl)cc(Cl)c1 (centres undefined)	-3.8	1.7	0.0	0.0	-5.8	0.1
O=C(O)C(c1ccccc1)N1C(=O)/C(=C\c2ccc(O)c(O)c2)SC1=S (centres undefined)	-23.1	16.6	35.0*	2.1	-6.8	15.4
CS(=O)CSc1nc2c(cc1C#N)CCCC2 (centres undefined)	-15.8	-4.2	1.1	21.7	-24.3	57.5*
CCOc1ncccc1C(=O)Nc1cc(S(=O)(=O)N2CCOCC2)ccc1N1CCCC1	-9.2	-2.5	14.0	15.6	-7.7	-0.7
O=C(c1ccco1)N1CCN(S(=O)(=O)c2cc(Cl)ccc2Cl)CC1	-4.3	-0.1	1.6	-2.4	-2.8	-13.4
Fc1cccc(F)c1-n1c(CN2CCCC2)csc1=S	8.5	-6.5	21.3	1.9	0.5	68.1*
O=C(COC(=O)c1ccccn1)NC12CC3CC(CC(C3)C1)C2	10.9	0.8	1.5	4.5	7.2	29.7*
CC(CNC(=O)c1cc(COc2ccc3ncccc3c2)on1)c1ccccc1 (centres undefined)	-11.3	6.3	25.0	29.8*	-17.7	6.4
COc1ccccc1N1CCN(CCCN=C2CC(=O)N(C)C(=O)N2C)CC1	-1.2	0.2	1.4	-2.4	1.1	-8.1
